An excerpt weighted towards active compounds, which were near 1.9% of everything screened.
Neddylation inh = blocks human cullin neddylation; P61081+Q13564; 360,000 tested, 0.58% active; TR-FRET cullin neddylation, biochemical; inhibition, % at 25 µM; AID 651699; in the data active = inhibition above about 36%
Calb FLC = C. albicans growth modulation with fluconazole | AID 1979 | C. albicans CaCi-2 + fluconazole, Alamar Blue growth, 48 h | 300,000 tested, 0.57% active | growth inhibition, % (concentration not given with the values);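 active = growth inhibition above about 58% in most replicates, limit read from the data, passing the limit was not always enough; inconclusive = exactly half the replicates above a set limit; inactive = most replicates below a set limit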;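 also: all wells also contain fluconazole at 8 µg/ml as a sub-toxic cotreatment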
HIF act = HIF pathway transcriptional activation; activation, % at 7.5 µM (by protocol); U2OS HRE-luciferase reporter, luminescence; normalized: DMSO 0%, desferrioxamine 100%; 300,000 tested, 0.32% active;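 active = mean activation of at least 10% of the iron chelator positive control signal, with at least half of replicates also reaching 10%; inconclusive = mean and replicate majority disagree about reaching 10%; inactive = mean and most replicates under 10%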
proCasp7 act = counter-screen: procaspase-7 (human) activation; P55210; recombinant procaspase-7, Ac-DEVD-pNA absorbance 405 nm; D23A/D198A/D206A triple mutant, cannot self-cleave; scale: DMSO 0, 5 µM enzyme 100; activation, % at 8.5 µM; 330,000 tested, 0.093% active;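 active = percent activation above the screen-wide mean plus 3 SD, cut at about 25% in these data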
Target sequence (P55210 whole entry D23A/D198A/D206A): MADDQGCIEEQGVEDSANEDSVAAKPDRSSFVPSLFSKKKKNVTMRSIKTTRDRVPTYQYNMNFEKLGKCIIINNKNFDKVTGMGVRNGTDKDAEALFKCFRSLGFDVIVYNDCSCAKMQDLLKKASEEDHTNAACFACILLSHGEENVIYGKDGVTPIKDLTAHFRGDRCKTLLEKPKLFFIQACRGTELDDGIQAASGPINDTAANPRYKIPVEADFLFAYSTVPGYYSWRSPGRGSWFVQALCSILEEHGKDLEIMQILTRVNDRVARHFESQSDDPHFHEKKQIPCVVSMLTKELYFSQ
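Material: Procaspase-7 triple mutant (PC-7 D3A) | Quantity: 2 µM procaspase-7 mutant as dispensed | Reagent: DEVD-pNA substrate | Times: 1 h preincubation, 2 h reaction | Technique: 405 nm absorbance of p-nitroaniline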
GAA850 FXN act = increases GAA850 frataxin promoter reporter activity | activation, % at 6 µM | 360,000 tested, 0.56% active | AID 540364 | HEK293 lucGAA850 FXN promoter luciferase reporter, 24 h; percent of 10 µM SAHA response;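 active = activation above the average of all compounds screened plus 3 SD, cutoff fixed separately per campaign, cut at about 7.5% in these data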
procasp3 activ = activators of human procaspase-3; P42574; recombinant procaspase-3 D3A, Ac-DEVD-pNA absorbance 405 nm; activation, % at 8.5 µM; 330,000 tested, 0.11% active; AID 463141;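 active = activation above the mean of all tested compounds plus 3 SD, cut at about 21% in these data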
Target sequence (P42574 whole entry D9A/D28A/D175A): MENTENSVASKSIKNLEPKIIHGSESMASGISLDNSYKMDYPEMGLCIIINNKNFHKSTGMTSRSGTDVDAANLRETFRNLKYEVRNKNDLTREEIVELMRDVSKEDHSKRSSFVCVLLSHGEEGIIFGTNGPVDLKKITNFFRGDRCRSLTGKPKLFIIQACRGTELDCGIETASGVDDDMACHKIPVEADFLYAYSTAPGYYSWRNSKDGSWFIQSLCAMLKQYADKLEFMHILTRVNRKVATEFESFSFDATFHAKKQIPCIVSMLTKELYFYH
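Test system: Procaspase-3 D3A mutant; medium: Zinc-free HEPES/NaCl buffer with 0.01% Triton X-100 at pH 7.4; reagent: DEVD-pNA substrate; doses: one concentration, 8.5 µM nominal, 0.8% DMSO; times: 1 h preincubation plus 2 h reaction at 25 °C; signal: Epi-absorbance at 405 nm of released p-nitroaniline, 0 and 120 min; replicates: singlicate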
GAA30 FXN cntr = activates GAA30 frataxin promoter, counter-screen for GAA850 activators. shares compounds with GAA850 FXN act. HEK293 lucGAA30 FXN promoter luciferase, 24 h; DMSO = 0%, 5 µM ipriflavone = 100%. activation, % at 6 µM. 1,900 tested, 66% active;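 active = mean activation above the mean of solvent-only control wells plus 3 SD, cut at about 22% in these data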;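 also: counterscreen of GAA850 promoter hits where activity marks nonselective or luminescence artifacts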
FXN GAA850 conf = confirmation of GAA850 frataxin (FXN) promoter activators; shares compounds with GAA850 FXN act; HEK293 lucGAA850 FXN promoter luciferase reporter, 24 h; 100% = activation by SAHA; activation, % at 6 µM; 1,900 tested, 86% active; AID 588351;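 active = mean activation above a set limit taken from the primary screen, cut at about 8% in these data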
A number is an active result; . = inactive; ? = inconclusive; / = no result given.

SMILES | Neddylation inh | Calb FLC | HIF act | proCasp7 act | GAA850 FXN act | procasp3 activ | GAA30 FXN cntr | FXN GAA850 conf
O=C(Nc1ccc2c(c1)OCO2)c1cc(C2CCCN(C(=O)C3CCCCC3)C2)on1 (stereo not drawn) | . | / | / | / | . | / | / | /
Cn1cc(CN2CCCC(CNC(=O)c3ccc4c(c3)OCO4)C2)c2ccccc21 (stereo not drawn) | . | . | . | . | 11 | . | . | 13
COc1ccc(CC(N)c2csc(Nc3nncc4ccccc34)n2)cc1 (stereo not drawn) | . | / | / | / | . | / | / | /
COc1ccc(Cn2nnnc2CN(Cc2cc3cccc(C)c3[nH]c2=O)C2CCCC2)cc1 | . | . | . | . | 7.8 | . | . | .
O=C(CC1CCCC1)NNC(=O)c1ccc(Br)cc1 | . | / | / | . | . | . | / | /
Cc1ccc2c(c1)[C@H]1[C@H](CO2)[C@H](c2ccccc2)[C@]2(C)C(=O)N(Cc3ccccc3)CC(=O)N12 | . | / | / | . | 9.0 | . | . | 11
CCOC(=O)/C=c1\s/c(=C\c2c(OCC)ccc3ccccc23)c(=O)n1CC(=O)NCC1CCCO1 (stereo not drawn) | . | . | . | . | . | . | / | /
CN(C)CCNc1ncnc2c1ncn2[C@H]1CN(CCc2ccccc2)C[C@@H](CO)O1 | . | / | / | / | . | / | / | /
O=C1[C@H](Cc2ccccc2)NCC=CC[C@H](c2ccco2)N1Cc1ccccc1 | . | / | / | / | 11 | / | . | .
CCN(CC)S(=O)(=O)c1ccc(C(=O)OCCN2C(=O)c3cccc4c(N5CCOCC5)ccc(c34)C2=O)cc1 | . | . | . | . | 8.5 | . | . | .
COc1ccc(OC)c(NC(=O)C2CCCN(S(=O)(=O)c3c(C)nn(C)c3C)C2)c1 (stereo not drawn) | . | . | . | . | 14 | . | . | 9.3
c1csc(CSc2nc3ccccc3s2)c1 | . | . | . | . | 7.7 | . | 122 | 39
CC1CCCc2sc3nc(N4CCN(CCO)CC4)n4ncnc4c3c21 (stereo not drawn) | . | . | . | . | 8.1 | . | 33 | 21
c1ccc(-c2ccncn2)cc1 | . | / | / | / | . | / | / | /
O=c1c2ccccc2nc2n1CCCCN2 | / | . | . | . | . | . | / | /
Cn1c2ccccc2c(=O)c2cc(NCCCN3CCOCC3)ccc21 | . | / | / | . | 17 | . | 143 | 58
O=C(NCc1cccnc1)c1cccc(OC2CCN(Cc3ccc(CO)o3)CC2)c1 | . | . | . | . | . | . | / | /
COc1ccc2c(c1)[C@H]1[C@H](CO2)[C@H](c2ccccc2)[C@]2(C)C(=O)N(Cc3ccc(C)cc3)CC(=O)N12 | . | / | / | . | 13 | . | . | 9.0
O=C1C=CC(=C(c2ccc(O)cc2)c2ccc(O)cc2)C=C1 | . | / | / | . | 8.6 | . | 29 | 37
COc1ccc(CCNC(=O)CCC(=O)Nc2ccc3nc(N4CCN(C)CC4)cc(C)c3c2)cc1OC | . | . | . | . | . | . | / | /
Cc1snc(SCC(=O)c2ccc(F)cc2)c1C#N | . | . | . | . | 8.2 | . | 79.5 | 27.8
CCOc1ccccc1NC(=O)COC(=O)COc1cccc2c1OC(C)(C)C2 | . | / | / | / | . | / | / | /
O=C(Nc1ccon1)c1cc2c(s1)CCCCCC2 | . | . | . | . | 8.8 | . | 113 | 36
O=C(Nc1ccc(-c2nc3ccc(NC(=O)c4cccs4)cc3[nH]2)cc1)c1cccs1 | / | . | / | . | 15 | . | . | 32
CC(C)Cn1c(=O)[nH]c(=O)c2c(C(F)(F)F)cc(-c3ccccc3)nc21 | . | . | / | . | 7.7 | . | . | 16
SMILES | Neddylation inh | Calb FLC | HIF act | proCasp7 act | GAA850 FXN act | procasp3 activ | GAA30 FXN cntr | FXN GAA850 conf
Cc1ccc2c(CN3CCC(C)CC3)cc(=O)oc2c1 | . | . | . | . | 8.6 | . | 125.4 | 45.6
Cc1ccc(C)c(-n2cc(CNCCCn3cccn3)c(-c3ccccc3)n2)c1 | . | . | . | . | 11 | . | . | .
CCOC(=O)NC(=O)/C(C#N)=C\Nc1ccc(Cl)cc1Cl | . | . | . | . | 8.3 | . | . | .
COc1ccc(NC(=O)C2CCCN2S(=O)(=O)c2ccc3c(c2)CCC(=O)N3)cc1Cl (stereo not drawn) | . | / | / | . | 9.1 | . | . | 12
CN(C)c1ncnc2sc(-c3ccccc3)cc12 | . | . | . | . | 9.0 | . | 46 | 18
O=C(CCn1cnc2ccccc21)N/N=C/c1ccc(O)cc1 | . | . | . | . | . | . | / | /
CCCC(=O)Nc1ccc(-c2nc3cc(C)c(C)cc3o2)cc1 | / | . | . | . | 9.8 | . | 108 | 48
Cc1ccc(C)c(S(=O)(=O)N2CCN(C(=O)CSc3ccccc3F)CC2)c1 | . | . | . | . | . | . | / | /
COC(=O)C1=C(C)N(C)C(=O)NC1c1cc(Cl)c(O)c(OC)c1 (stereo not drawn) | . | . | 692 | . | 7.8 | . | . | 12
CC(=O)N(C(C)=O)N1C(=O)c2cccc3c(N4CCOCC4)ccc(c23)C1=O | . | . | . | . | . | . | / | /
CSc1ccc(S(=O)(=O)NCC(=O)OCC(=O)N(C)CC(=O)Nc2ccc(F)cc2)cc1[N+](=O)[O-] | . | / | / | / | . | / | / | /
CC1CCN(c2ccc(NC(=S)NC(=O)c3ccco3)cc2)CC1 | . | . | . | . | 7.9 | . | 69 | 32
Cc1ccc(-c2cc(C(F)(F)F)n3ncc(C(=O)O)c3n2)cc1 | . | . | . | / | . | / | / | /
CC1(C)CC(NC(=O)c2ccccc2NS(=O)(=O)c2ccc(Br)cc2)CC(C)(C)N1 | . | / | / | / | . | / | / | /
COc1ccc(C(=O)/C=C/C(=O)N(CC(=O)NC2CCCCC2)Cc2ccccc2OC)c(O)c1 | . | . | . | / | . | / | / | /
CC[C@@]12C(=O)N(c3cccc(C)c3)C(=O)N1[C@H](c1ccc(OC)cc1)[C@@H]1C(=O)N(C(C)(C)C)C(=O)[C@@H]12 | . | . | . | . | 12 | . | 29 | 20
CN1CCCC1CCNc1ccc2c(=O)c3ccccc3oc2c1 (stereo not drawn) | . | . | . | . | . | . | / | /
CN(C)Cc1ccc(-c2nc3cccc4c3n2CCNC4=O)cc1 | . | . | . | . | 7.8 | . | 25 | 50
Cc1ccc(C(=O)N/N=C/c2cccnc2)cc1Cl | . | / | / | / | . | / | / | /
CC(C)(C)c1ccc(OCCn2ccccc2=O)cc1 | . | . | . | . | 8.5 | . | 100 | 41
O=C(CBr)Nc1c2c(nn1-c1ccccc1)CSC2 | . | . | . | . | . | . | / | /
CC(C)c1ccccc1NC(=S)NCCCn1ccnc1 | . | . | . | . | . | . | / | /
N#C/C(=C\c1cccs1)C(=O)Nc1nccs1 | . | . | . | . | 9.2 | . | 106 | 28
CCN(CC)c1ncnc2c1ncn2[C@H]1CN(C2CCCC2)C[C@@H](CO)O1 | . | / | / | / | . | / | / | /
Cc1ccc(NC(=O)CSCC(=O)Nc2cc(C(F)(F)F)ccc2N2CCOCC2)cc1 | . | . | . | . | 11 | . | 25 | 11
CC(=O)OC1CCC2(C)C(COc3ccc4ccc(=O)oc4c3)C(C)(O)CCC2C1(C)C (stereo not drawn) | / | . | . | . | 12 | . | . | 17
